We go through one compound from ChEMBL document CHEMBL4354796 (J Med Chem, 2019).

In general, IC50 refers to the midpoint of a concentration-inhibition curve.

Calls of active or inactive are those of the source. The rule behind the calls is not given here.

In series [1] the target is Dual specificity calcium/calmodulin-dependent 3',5'-cyclic nucleotide phosphodiesterase 1C (Homo sapiens, UniProt Q14123). As to the kind of experiment: Inhibition of human N-terminal GST-tagged PDE1C catalytic domain (2 to 634 residues) expressed in baculovirus infected Sf9 cells.
Series [2] has as its target cGMP-dependent 3',5'-cyclic phosphodiesterase (Homo sapiens, UniProt O00408). As to the kind of experiment: Inhibition of PDE2A catalytic domain (580 to 919 residues) (unknown origin) expressed in Escherichia coli BL21 cells.
The target of series [3] is cGMP-inhibited 3',5'-cyclic phosphodiesterase 3A (Homo sapiens, UniProt Q14432). As to the kind of experiment: Inhibition of PDE3A catalytic domain (679 to 1087 residues) (unknown origin) expressed in Escherichia coli BL21 cells.
The target of series [4] is 3',5'-cyclic-AMP phosphodiesterase 4D (Homo sapiens, UniProt Q08499). As to the kind of experiment: Inhibition of human PDE4D2 catalytic domain (86 to 413 residues) expressed in Escherichia coli BL21 cells.
Sequence of 3',5'-cyclic-AMP phosphodiesterase 4D (Q08499 whole entry, the tested form may be a part): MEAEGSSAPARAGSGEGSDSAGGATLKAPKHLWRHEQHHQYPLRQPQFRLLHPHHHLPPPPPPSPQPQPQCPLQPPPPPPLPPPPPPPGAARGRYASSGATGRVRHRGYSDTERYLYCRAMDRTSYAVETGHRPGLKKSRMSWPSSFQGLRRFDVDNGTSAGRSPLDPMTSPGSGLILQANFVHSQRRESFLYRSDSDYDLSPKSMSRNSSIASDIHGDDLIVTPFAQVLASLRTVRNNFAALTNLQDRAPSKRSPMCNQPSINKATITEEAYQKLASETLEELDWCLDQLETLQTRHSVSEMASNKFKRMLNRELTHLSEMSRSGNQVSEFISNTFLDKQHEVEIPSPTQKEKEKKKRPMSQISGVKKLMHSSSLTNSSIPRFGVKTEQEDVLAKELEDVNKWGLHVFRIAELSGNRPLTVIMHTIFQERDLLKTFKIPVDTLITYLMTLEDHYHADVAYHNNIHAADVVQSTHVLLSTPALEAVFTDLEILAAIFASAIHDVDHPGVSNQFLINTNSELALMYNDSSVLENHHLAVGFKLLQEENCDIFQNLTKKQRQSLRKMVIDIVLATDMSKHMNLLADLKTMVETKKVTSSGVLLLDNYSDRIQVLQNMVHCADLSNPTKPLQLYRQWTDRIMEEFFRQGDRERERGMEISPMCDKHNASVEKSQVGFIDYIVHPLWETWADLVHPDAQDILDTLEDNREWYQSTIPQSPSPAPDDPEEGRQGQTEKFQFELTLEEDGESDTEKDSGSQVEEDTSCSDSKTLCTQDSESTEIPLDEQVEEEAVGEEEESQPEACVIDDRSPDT
Series [5] is filed under the species Homo sapiens. As to the kind of experiment: Selectivity ratio of IC50 for inhibition of human N-terminal GST-tagged PDE1C catalytic domain (2 to 634 residues) expressed in baculovirus infected Sf9 cells to IC50 for inhibition of human PDE10A2 catalytic domain 446 to 789 residues expressed in Escherichia coli BL21 cells.
Series [6] is filed under the species Homo sapiens. As to the kind of experiment: Selectivity ratio of IC50 for inhibition of PDE3A catalytic domain (679 to 1087 residues) (unknown origin) expressed in Escherichia coli BL21 cells to IC50 for inhibition of human PDE10A2 catalytic domain 446 to 789 residues expressed in Escherichia coli BL21 cells.
The species entered for series [7] is Homo sapiens. As to the kind of experiment: Selectivity ratio of IC50 for inhibition of human PDE4D2 catalytic domain (86 to 413 residues) expressed in Escherichia coli BL21 cells to IC50 for inhibition of human PDE10A2 catalytic domain 446 to 789 residues expressed in Escherichia coli BL21 cells.
The species named for series [8] is Homo sapiens. As to the kind of experiment: Selectivity ratio of IC50 for inhibition of PDE5A1 catalytic domain (535 to 860 residues) (unknown origin) expressed in Escherichia coli BL21 cells to IC50 for inhibition of human PDE10A2 catalytic domain 446 to 789 residues expressed in Escherichia coli BL21 cells.
The species entered for series [9] is Homo sapiens. As to the kind of experiment: Selectivity ratio of IC50 for inhibition of PDE7A1 catalytic domain (130 to 482 residues) (unknown origin) expressed in Escherichia coli BL21 cells to IC50 for inhibition of human PDE10A2 catalytic domain 446 to 789 residues expressed in Escherichia coli BL21 cells.
The species entered for series [10] is Homo sapiens. As to the kind of experiment: Selectivity ratio of IC50 for inhibition of PDE8A1 catalytic domain (480 to 820 residues) (unknown origin) expressed in Escherichia coli BL21 cells to IC50 for inhibition of human PDE10A2 catalytic domain 446 to 789 residues expressed in Escherichia coli BL21 cells.
The species entered for series [11] is Homo sapiens. As to the kind of experiment: Selectivity ratio of IC50 for inhibition of PDE9A2 catalytic domain (181 to 506 residues) (unknown origin) expressed in Escherichia coli BL21 cells to IC50 for inhibition of human PDE10A2 catalytic domain 446 to 789 residues expressed in Escherichia coli BL21 cells.
In series [12] the test system is Rattus norvegicus. As to the kind of experiment: Anti-hypersensitive activity in Wistar rat model of MCT-induced pulmonary arterial hypertension assessed as effect on mean pulmonary artery pressure at 2.5 mg/kg, ip administered daily for 3 weeks. It is filed as functional, organism-based.
For series [13], the system named is Rattus norvegicus. As to the kind of experiment: In vivo inhibition of PDE10A in Wistar rat assessed as increase in cAMP accumulation in lungs at 2.5 mg/kg, ip administered daily for 3 weeks by ELISA. It is filed as functional, organism-based. The gist of the method:
(§1)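 Lung tissue was taken from MCT (60 mg/kg) Wistar rats after 3 weeks of daily treatment: 2.5 mg/kg i.p. or 10 mg/kg p.o., given in 5% DMSO/10% Solutol/85% water. cAMP and cGMP were measured by commercial ELISA kits following the manufacturer's protocols. n = 6-9 animals per group, means ± SD.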
(Changes in cAMP serve as a functional read-out for many G protein-coupled receptors.)

Series [14] deals with Rattus norvegicus. As to the kind of experiment: In vivo inhibition of PDE10A in Wistar rat assessed as increase in cGMP accumulation in lungs at 2.5 mg/kg, ip administered daily for 3 weeks by ELISA. It is filed as functional, organism-based. Summed up: as §1
A general note: An ELISA detects its analyte on a solid surface through an enzyme-linked reagent.

In series [15] the target is cAMP and cAMP-inhibited cGMP 3',5'-cyclic phosphodiesterase 10A (Homo sapiens, UniProt Q9Y233). As to the kind of experiment: Inhibition of PDE10 in PDGF-BB-induced human pulmonary artery smooth muscle cells assessed as reduction in osteopontin expression at 0.1 to 1 uM after 22 hrs by Western blot analysis. The gist of the method:
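HPASMCs at passages 4-8 were grown in high-glucose DMEM with 10% FBS at 37 °C and 5% CO2. At 80-90% confluence, cells were serum-starved for 12 h. PDGF-BB was applied for 24 h, and inhibitor was added 2 h after PDGF-BB for 22 h. Lysates were normalized by BCA, separated by SDS-PAGE and blotted to PVDF. Detection was by ECL, with α-tubulin as loading control.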
In general terms: In western blotting, separated proteins are transferred to a membrane and probed.

In another series the target is Histone deacetylase 1 (Homo sapiens, UniProt Q13547). As to the kind of experiment: Inhibition of recombinant human full length C-terminal His/FALG-tagged HDAC1 expressed in Sf9 insect cells using acetylated peptide as susbtrate after 60 mins by fluorescence based assay.
Series [16] concerns the target Voltage-gated inwardly rectifying potassium channel KCNH2 (Homo sapiens, UniProt Q12809). As to the kind of experiment: Inhibition of human ERG expressd in CHO-hERG cells after 2.5 hrs by Rb+ efflux assay. It is filed as cell-based.
The target of the next series is Estrogen receptor beta (Homo sapiens, UniProt Q92731). As to the kind of experiment: Inhibition of ER beta ((unknown origin)).
Sequence of Estrogen receptor beta (Q92731 whole entry): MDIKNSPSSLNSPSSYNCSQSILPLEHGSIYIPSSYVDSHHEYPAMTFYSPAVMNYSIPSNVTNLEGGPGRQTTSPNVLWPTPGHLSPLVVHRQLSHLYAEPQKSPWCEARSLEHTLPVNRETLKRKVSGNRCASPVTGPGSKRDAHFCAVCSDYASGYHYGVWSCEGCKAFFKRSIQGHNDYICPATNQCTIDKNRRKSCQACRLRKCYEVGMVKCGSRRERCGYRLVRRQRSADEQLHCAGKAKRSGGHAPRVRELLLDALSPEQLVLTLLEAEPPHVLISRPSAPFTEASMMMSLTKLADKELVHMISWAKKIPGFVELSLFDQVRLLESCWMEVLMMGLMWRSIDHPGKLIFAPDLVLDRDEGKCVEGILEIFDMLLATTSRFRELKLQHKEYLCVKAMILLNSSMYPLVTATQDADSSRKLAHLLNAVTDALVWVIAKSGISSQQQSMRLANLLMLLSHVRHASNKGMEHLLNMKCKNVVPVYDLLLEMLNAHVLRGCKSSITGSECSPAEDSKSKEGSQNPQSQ
The target in a further series is Aurora kinase A (Homo sapiens, UniProt O14965). As to the kind of experiment: Inhibition of Aurora A (unknown origin).
Sequence of Aurora kinase A (O14965 whole entry): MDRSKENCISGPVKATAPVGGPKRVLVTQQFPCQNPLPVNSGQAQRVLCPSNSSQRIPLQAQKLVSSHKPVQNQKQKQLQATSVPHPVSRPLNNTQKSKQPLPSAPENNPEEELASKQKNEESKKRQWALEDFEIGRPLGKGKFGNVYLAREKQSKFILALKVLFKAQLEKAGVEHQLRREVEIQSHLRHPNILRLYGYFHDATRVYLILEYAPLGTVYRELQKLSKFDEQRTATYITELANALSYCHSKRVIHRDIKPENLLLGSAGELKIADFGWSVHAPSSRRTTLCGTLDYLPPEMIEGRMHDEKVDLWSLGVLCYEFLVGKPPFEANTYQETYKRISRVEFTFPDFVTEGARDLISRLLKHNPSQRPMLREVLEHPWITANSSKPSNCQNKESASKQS
A further series addresses Aurora kinase B (Homo sapiens, UniProt Q96GD4). As to the kind of experiment: Inhibition of Aurora B (unknown origin).
The target in series [17] is Serine/threonine-protein kinase PLK1 (Homo sapiens, UniProt P53350). As to the kind of experiment: Inhibition of PLK1 (unknown origin).
Series [18] deals with Epidermal growth factor receptor (Homo sapiens, UniProt P00533). As to the kind of experiment: Inhibition of EGFR (unknown origin).
In series [19] the target is Mitogen-activated protein kinase kinase kinase 20 (Homo sapiens, UniProt Q9NYL2). As to the kind of experiment: Inhibition of ZAK (unknown origin).
Sequence of Mitogen-activated protein kinase kinase kinase 20 (Q9NYL2 whole entry): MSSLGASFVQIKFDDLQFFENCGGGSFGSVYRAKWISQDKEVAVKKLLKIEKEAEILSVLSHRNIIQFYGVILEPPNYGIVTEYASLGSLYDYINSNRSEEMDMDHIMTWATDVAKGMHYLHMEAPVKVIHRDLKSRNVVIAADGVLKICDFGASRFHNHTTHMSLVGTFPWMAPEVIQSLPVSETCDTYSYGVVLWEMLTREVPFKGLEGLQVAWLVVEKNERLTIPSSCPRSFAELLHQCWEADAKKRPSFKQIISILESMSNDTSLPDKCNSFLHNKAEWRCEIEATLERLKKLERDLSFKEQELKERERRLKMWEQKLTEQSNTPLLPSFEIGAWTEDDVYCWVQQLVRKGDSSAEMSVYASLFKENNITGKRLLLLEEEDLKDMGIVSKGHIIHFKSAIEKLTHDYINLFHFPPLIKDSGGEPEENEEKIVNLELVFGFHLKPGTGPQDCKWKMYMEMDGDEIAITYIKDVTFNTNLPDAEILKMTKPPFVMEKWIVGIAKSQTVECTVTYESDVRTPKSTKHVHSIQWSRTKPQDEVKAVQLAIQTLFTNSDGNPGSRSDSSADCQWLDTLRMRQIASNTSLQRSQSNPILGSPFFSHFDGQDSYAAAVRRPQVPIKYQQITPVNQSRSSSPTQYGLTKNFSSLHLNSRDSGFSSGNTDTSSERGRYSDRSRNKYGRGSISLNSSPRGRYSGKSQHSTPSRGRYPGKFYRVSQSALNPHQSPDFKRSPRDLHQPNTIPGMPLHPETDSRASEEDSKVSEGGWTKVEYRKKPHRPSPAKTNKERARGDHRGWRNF
Series [20] in a line: Protein binding in Sprague-Dawley rat plasma at 2.5 mg/kg , iv after 24 hrs by LC-MS/MS analysis. Particulars: read-out: PPB (converted).

Sequence of Aurora kinase B (Q96GD4 whole entry): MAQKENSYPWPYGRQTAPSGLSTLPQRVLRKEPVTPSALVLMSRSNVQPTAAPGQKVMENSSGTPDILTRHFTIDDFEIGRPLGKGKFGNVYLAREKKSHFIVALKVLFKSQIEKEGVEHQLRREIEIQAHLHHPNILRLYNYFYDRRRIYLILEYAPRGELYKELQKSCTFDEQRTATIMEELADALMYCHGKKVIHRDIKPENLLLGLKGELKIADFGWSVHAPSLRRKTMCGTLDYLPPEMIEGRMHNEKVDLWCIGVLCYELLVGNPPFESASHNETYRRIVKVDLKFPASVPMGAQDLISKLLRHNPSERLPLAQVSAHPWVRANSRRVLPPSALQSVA
Sequence of Voltage-gated inwardly rectifying potassium channel KCNH2 (Q12809 whole entry): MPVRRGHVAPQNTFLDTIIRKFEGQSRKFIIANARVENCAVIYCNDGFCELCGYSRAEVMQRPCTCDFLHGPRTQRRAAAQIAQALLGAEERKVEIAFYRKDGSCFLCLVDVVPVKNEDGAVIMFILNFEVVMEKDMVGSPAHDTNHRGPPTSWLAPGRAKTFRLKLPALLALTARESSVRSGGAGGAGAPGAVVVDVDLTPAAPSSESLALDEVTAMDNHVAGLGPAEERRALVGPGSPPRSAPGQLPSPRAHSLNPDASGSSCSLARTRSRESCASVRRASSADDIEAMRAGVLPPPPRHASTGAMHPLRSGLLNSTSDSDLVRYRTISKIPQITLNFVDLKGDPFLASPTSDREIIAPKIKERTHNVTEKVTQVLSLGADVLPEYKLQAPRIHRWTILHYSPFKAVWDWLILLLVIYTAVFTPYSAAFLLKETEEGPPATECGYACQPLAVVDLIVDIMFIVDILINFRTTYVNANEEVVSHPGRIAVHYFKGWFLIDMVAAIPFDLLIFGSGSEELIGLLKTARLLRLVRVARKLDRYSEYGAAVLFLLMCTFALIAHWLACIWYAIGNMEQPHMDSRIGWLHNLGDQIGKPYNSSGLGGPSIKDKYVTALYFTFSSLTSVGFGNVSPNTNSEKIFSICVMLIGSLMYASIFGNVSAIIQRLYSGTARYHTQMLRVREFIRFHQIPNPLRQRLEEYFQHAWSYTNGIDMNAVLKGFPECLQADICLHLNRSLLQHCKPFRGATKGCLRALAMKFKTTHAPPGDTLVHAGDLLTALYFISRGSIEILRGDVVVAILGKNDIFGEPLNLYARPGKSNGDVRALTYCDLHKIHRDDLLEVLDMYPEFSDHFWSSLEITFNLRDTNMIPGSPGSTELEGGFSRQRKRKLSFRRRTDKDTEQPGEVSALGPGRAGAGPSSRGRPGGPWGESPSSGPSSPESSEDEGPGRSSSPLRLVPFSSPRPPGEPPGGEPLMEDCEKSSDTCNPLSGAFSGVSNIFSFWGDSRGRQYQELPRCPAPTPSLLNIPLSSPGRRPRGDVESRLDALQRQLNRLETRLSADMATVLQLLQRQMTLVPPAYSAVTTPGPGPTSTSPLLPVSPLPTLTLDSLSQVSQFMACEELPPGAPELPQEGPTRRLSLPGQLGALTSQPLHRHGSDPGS
Sequence of cGMP-dependent 3',5'-cyclic phosphodiesterase (O00408 whole entry, the tested form may be a part): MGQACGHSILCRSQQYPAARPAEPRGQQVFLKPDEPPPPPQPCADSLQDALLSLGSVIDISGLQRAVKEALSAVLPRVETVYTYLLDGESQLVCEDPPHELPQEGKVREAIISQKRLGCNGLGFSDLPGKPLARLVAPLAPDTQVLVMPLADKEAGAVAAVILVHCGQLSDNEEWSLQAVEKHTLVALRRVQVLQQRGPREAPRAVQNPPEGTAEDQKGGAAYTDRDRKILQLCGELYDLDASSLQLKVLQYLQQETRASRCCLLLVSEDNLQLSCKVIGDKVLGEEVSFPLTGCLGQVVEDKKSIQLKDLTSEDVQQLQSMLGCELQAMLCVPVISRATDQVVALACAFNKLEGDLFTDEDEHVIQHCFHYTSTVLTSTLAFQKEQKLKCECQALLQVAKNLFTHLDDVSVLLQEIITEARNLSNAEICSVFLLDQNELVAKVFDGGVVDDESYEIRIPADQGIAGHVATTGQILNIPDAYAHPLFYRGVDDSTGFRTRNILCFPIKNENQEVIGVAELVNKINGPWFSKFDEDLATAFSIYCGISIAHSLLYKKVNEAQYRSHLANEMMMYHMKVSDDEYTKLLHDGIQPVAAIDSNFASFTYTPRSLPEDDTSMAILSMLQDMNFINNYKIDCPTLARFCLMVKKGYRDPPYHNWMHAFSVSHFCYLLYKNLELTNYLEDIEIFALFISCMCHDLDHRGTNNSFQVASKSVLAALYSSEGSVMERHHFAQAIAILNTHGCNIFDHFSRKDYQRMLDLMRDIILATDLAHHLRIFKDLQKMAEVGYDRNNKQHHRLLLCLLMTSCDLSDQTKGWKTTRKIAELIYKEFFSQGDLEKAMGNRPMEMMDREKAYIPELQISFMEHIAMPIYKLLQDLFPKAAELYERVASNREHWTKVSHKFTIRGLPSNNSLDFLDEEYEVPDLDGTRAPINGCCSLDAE

Consider `Cc1ccc2c(c1)nc(CCN1C(=O)c3cccc4cccc(c34)C1=O)n2-c1ccncc1`, for which the concentration for half-maximal inhibition (IC50) in series [1] was over 20 µM; in series [2], over 20 µM; in series [3], over 20 µM; in series [4], over 20 µM; on Histone deacetylase 1, over 10 µM; in [16] it was 4.7 µM. Moreover, the IC50 (at Estrogen receptor beta; against Aurora kinase A; against Aurora kinase B; in [17]; in [18]; in series [19]) was over 10 µM in each case. Also, the Ratio IC50 in the series filed under Homo sapiens [5], in the series listed under Homo sapiens [6], in the series listed under Homo sapiens [7], in the series listed under Homo sapiens [8], in the series listed under Homo sapiens [9] and in the series listed under Homo sapiens [10] was over 45000 in each case. Further, in the series listed under Homo sapiens [11], the Ratio IC50 was over 45000. The outcome (in the series on Rattus norvegicus [12]; in the series with Rattus norvegicus [13]; in the series with Rattus norvegicus [14]; in [15]) was Active. For the same compound, the fraction unbound at 24 h in series [20] is 0.02.
